About 1,800 (0.95%) of roughly 190,000 compounds were called active. This excerpt belongs to a sample that is enriched for actives. Unmarked numbers belong to inactive results.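 Rule for the calls: active = activation above the screen-wide mean of compound activation plus 3 SD (cut at about 130% in these data); inactive = the rest.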
Assay: enhancers of STAT3 transcriptional signaling – U3A cells, luciferase, luminescence, MLSCN library, primary screen (AID 871);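 note: 0% = background luminescence of wells with medium and substrate only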
Settings: IL-6 STAT3-luciferase reporter, at 5.6 µM, active compounds read high, 100% = signal with IL-6 EC80 alone
In short: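 system = STAT3-luciferase reporter U3A cells | reagent = IL-6 stimulus at 33 ng/mL final | timing = 1 h compound pre-exposure, 6 h IL-6 stimulation, 37 °C | measured by = luminescence | evaluation = % activation versus median of IL-6-stimulated wells | control set = IL-6-only wells as 100% reference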
In the case of `COc1ccc(C(CC(=O)c2ccccc2)S(=O)(=O)c2ccccc2)cc1` (centres undefined), the activation (% of control) was 110%. For `Cc1ccc2cc(C)c(N3CCC(C)CC3)nc2c1`, the activation (% of control) was 86.1%. Compound `CCc1c(C)nc2c(OC)cccc2c1Cl` has an activation (% of control) of 101%. In the case of `OC(COc1ccc2ccccc2c1)CN1CCOCC1` (centres undefined), the activation (% of control) was 159% (active). For `CCOc1ccc2c(=O)c(-c3ccc4c(c3)OCCCO4)c(C)oc2c1`, the activation (% of control) was 98.4%. `CCn1c(Cc2ccccc2)nnc1SCc1nc2ccccc2c(=O)[nH]1` gave an activation (% of control) of 107%. In the case of `O=C(CN1CCCC1)N1CCN(c2ccccc2)CC1`, the activation (% of control) was 104%. For `CCOC(=O)N1CCN(CCC(=O)Nc2cc(OC)ccc2OC)CC1`, the activation (% of control) was 111%. `COC(=O)c1c(-c2cccs2)csc1NC(=O)CSc1ncnc2sc(C)c(C)c12` gave an activation (% of control) of 93.1%. For `COc1cc(NS(=O)(=O)c2ccc(NC(=O)c3ccc(S(=O)(=O)N4CCCCC4)cc3)cc2)ncn1`, the activation (% of control) was 97.5%. `Fc1ccc(COc2cccc(-c3n[nH]c(=S)o3)c2)cc1` showed an activation (% of control) of 102%. For `Clc1cccc(-c2nc3nc4ccccc4nc3n2Cc2ccco2)c1`, the activation (% of control) was 135% (active). Compound `O=C(NCCCO)/C(=C\C=C\c1ccccc1)NC(=O)c1ccccc1Cl` has an activation (% of control) of 101%. With `Cn1nnnc1NCc1ccc(Cl)c(Cl)c1` the activation (% of control) was 101%. Compound `COc1cccc(-n2cc(C(=O)O)c3ccccc3c2=O)c1` has an activation (% of control) of 98.5%. With `CN(NC(=O)c1ccccc1)c1nc2ccccc2nc1C(F)(F)F` the activation (% of control) was 96%. With `Cc1ccc(/C=N/NC(=O)COc2ccccc2-c2ccccc2)cc1` the activation (% of control) was 148% (active). `O=C(CC1SCCNC1=O)Nc1ccc(Cl)cc1` (centres undefined) showed an activation (% of control) of 105%. `Cc1ccc(O)c(CNc2nc3ccccc3n2C)c1` gave an activation (% of control) of 102%. `C/C(=N\NC(=O)CSc1nc2ccccc2c(=O)n1-c1ccccc1C)c1cccs1` showed an activation (% of control) of 105%. For `COc1ccc(C)cc1NC(=O)c1ccc(-c2ccc(C(C)=O)cc2)o1`, the activation (% of control) was 78.6%. With `OC(COc1cccc(OCC(O)CN2CCCC2)c1)CN1CCCC1` (centres undefined) the activation (% of control) was 101%. Compound `COc1ccc(NS(=O)(=O)c2ccc(O)c(C(=O)OCC(=O)NC3CCCCC3)c2)cc1` has an activation (% of control) of 102%. `O=C(CNS(=O)(=O)c1ccccc1)NCC(=O)OCc1ccccc1F` showed an activation (% of control) of 108%. In the case of `CSc1nc2sc3c(c2c(=O)[nH]1)CCc1ccccc1-3`, the activation (% of control) was 136% (active). Work on `Cc1ccc(S(=O)(=O)c2ccc(Cl)cc2)cc1S(=O)(=O)NC(C(=O)O)C(C)C` (centres undefined) yielded an activation (% of control) of 102%. In the case of `COc1ccc(/C=N/Nc2ncnc3sc4c(c23)CCCC4)cc1O`, the activation (% of control) was 147% (active). Work on `Cc1ccc(C(C)(C)C)c(OCCCCN2CCCC2)c1` yielded an activation (% of control) of 95.5%. Work on `O=C1NC(c2ccccc2)=NC1(Nc1ccccn1)C(F)(F)F` (centres undefined) yielded an activation (% of control) of 100%. `O=C(NCC1CCCCC1)c1cc(S(=O)(=O)N2CCCCC2)ccc1N1CCOCC1` gave an activation (% of control) of 104%. In the case of `Cc1cc(NC(=O)CSc2nc3cc(Cl)ccc3c(=O)n2Cc2ccco2)no1`, the activation (% of control) was 103%. Compound `O=[N+]([O-])c1cccc(Nc2c3ccccc3nc3ccccc23)c1` has an activation (% of control) of 109%. For `COc1ccc(-c2c3c(=O)n(C)c(=O)n(C)c3cn2-c2cccc(OC)c2)cc1`, the activation (% of control) was 154% (active). With `CCCCC(=O)Nc1nc(C)c(-c2csc(Nc3ccc(Cl)cc3)n2)s1` the activation (% of control) was 149% (active). In the case of `CN1CCN(CCCCOc2ccccc2-c2ccccc2)CC1`, the activation (% of control) was 96.6%. Work on `NS(=O)(=O)c1ccc(NC(=O)COC(=O)CCc2c[nH]c3ccccc23)cc1` yielded an activation (% of control) of 108%. In the case of `Cc1ccc(NC(=O)CN2CCc3ccccc3C2)cc1`, the activation (% of control) was 99.5%. Compound `COC(=O)c1[nH]c2ccc(Br)cc2c1NC(=O)Oc1ccccc1` has an activation (% of control) of 102%. `O=C(c1ccccc1)N1CCN(c2ccc([N+](=O)[O-])c(NCc3ccco3)c2)CC1` showed an activation (% of control) of 107%.

From PubChem BioAssay AID871 (The Scripps Research Institute Molecular Screening Center, 2007)
